Measured values from ChEMBL document CHEMBL4038284, “Synthesis of novel quinoline-based 4,5-dihydro-1H-pyrazoles as potential anticancer, antifungal, antibacterial and antiprotozoal agents” (Eur J Med Chem, 2017).
Converted amounts (≈) assume the structure as drawn.

Assays:
Klebsiella pneumoniae [1] = experiment: Antibacterial activity against ESBL positive Klebsiella pneumoniae ATCC 700603 after 24 hrs by resazurin dye based microdilution assay; format: functional; settings: Klebsiella pneumoniae, 700603, 24 h
Method in brief: (§1)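 MIC taken as the lowest concentration giving visible inhibition and/or by resazurin (1 mg/mL). Gentamicin was the control. Run in duplicate, repeated at least three times.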

Klebsiella pneumoniae [2] = experiment: Antibacterial activity against carbapenemase positive Klebsiella pneumoniae BAA 1705 after 24 hrs by resazurin dye based microdilution assay; format: functional; settings: BAA 1705, 24 h; method in brief: as §1
Leishmania panamensis = experiment: Antileshmanial activity against EpiR/GFP fused Leishmania panamensis MHOM/CO/87/UA140 intracellular amastigotes infected in human […] cells after 72 hrs by flow cytometric method; format: functional, cell-based; settings: MHOM/CO/87/UA140, 72 h
Method in brief: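 PMA-treated U-937 cells (3 × 10^5 cells/mL) infected with stationary-phase GFP L. panamensis promastigotes (15:1), 3 h at 34 °C, then washed. After 24 h, compounds added at 50, 12.5, 3.125 and 0.78 µg/mL for 72 h at 37 °C. EC50 by Probit; triplicate, two experiments.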

Candida albicans [3] = experiment: Antifungal activity against Candida albicans ATCC 10231 incubated for 48 hrs under dark condition by broth microdilution method; format: functional; settings: ATCC 10231, 48 h
Method in brief: (§2)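 CLSI M27-A3 broth microdilution in RPMI-1640, DMSO ≤1%, compounds at 250-0.98 µg/mL final. Inoculum 1-5 × 10^3 CFU/mL. Incubated 48 h at 30 °C in a moist dark chamber, read at OD405. MIC80 and MIC50 taken from % inhibition dose-response curves (mean ± SEM, triplicate). Amphotericin B was the positive control.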

Cryptococcus neoformans [4] = experiment: Antifungal activity against Cryptococcus neoformans ATCC 32264 incubated for 48 hrs under dark condition by broth microdilution method; format: functional; settings: ATCC 32264, 48 h; method in brief: as §2
Candida albicans [5] = experiment: Growth inhibition of Candida albicans ATCC 10231 at 250 ug/ml incubated for 48 hrs under dark condition by broth microdilution method relative to control; format: functional; settings: ATCC 10231, 48 h, read-out: GI
Method in brief: (§3)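 CLSI M27-A3 broth microdilution in RPMI-1640, DMSO ≤1%. Inoculum 1-5 × 10^3 CFU/mL. Incubated 48 h at 30 °C, dark. % inhibition = 100 − (OD405 test − sterility control)/(OD405 growth control − sterility control), with growth and sterility control wells. Triplicate.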

Candida albicans [6] = experiment: Growth inhibition of Candida albicans ATCC 10231 at 125 ug/ml incubated for 48 hrs under dark condition by broth microdilution method relative to control; format: functional; settings: ATCC 10231, 48 h, read-out: GI; method in brief: as §3
Candida albicans [7] = experiment: Growth inhibition of Candida albicans ATCC 10231 at 62.5 ug/ml incubated for 48 hrs under dark condition by broth microdilution method relative to control; format: functional; settings: ATCC 10231, 48 h, read-out: GI; method in brief: as §3
Candida albicans [8] = experiment: Growth inhibition of Candida albicans ATCC 10231 at 31.25 ug/ml incubated for 48 hrs under dark condition by broth microdilution method relative to control; format: functional; settings: ATCC 10231, 48 h, read-out: GI; method in brief: as §3
Candida albicans [9] = experiment: Growth inhibition of Candida albicans ATCC 10231 at 15.62 ug/ml incubated for 48 hrs under dark condition by broth microdilution method relative to control; format: functional; settings: ATCC 10231, 48 h, read-out: GI; method in brief: as §3
Candida albicans [10] = experiment: Growth inhibition of Candida albicans ATCC 10231 at 7.8 ug/ml incubated for 48 hrs under dark condition by broth microdilution method relative to control; format: functional; settings: ATCC 10231, 48 h, read-out: GI; method in brief: as §3
Candida albicans [11] = experiment: Growth inhibition of Candida albicans ATCC 10231 at 3.4 ug/ml incubated for 48 hrs under dark condition by broth microdilution method relative to control; format: functional; settings: ATCC 10231, 48 h, read-out: GI
Cryptococcus neoformans [12] = experiment: Growth inhibition of Cryptococcus neoformans ATCC 32264 at 250 ug/ml incubated for 48 hrs under dark condition by broth microdilution method relative to control; format: functional; settings: ATCC 32264, 48 h, read-out: GI; method in brief: as §3
Cryptococcus neoformans [13] = experiment: Growth inhibition of Cryptococcus neoformans ATCC 32264 at 125 ug/ml incubated for 48 hrs under dark condition by broth microdilution method relative to control; format: functional; settings: ATCC 32264, 48 h, read-out: GI; method in brief: as §3
Cryptococcus neoformans [14] = experiment: Growth inhibition of Cryptococcus neoformans ATCC 32264 at 62.5 ug/ml incubated for 48 hrs under dark condition by broth microdilution method relative to control; format: functional; settings: ATCC 32264, 48 h, read-out: GI; method in brief: as §3
Cryptococcus neoformans [15] = experiment: Growth inhibition of Cryptococcus neoformans ATCC 32264 at 31.25 ug/ml incubated for 48 hrs under dark condition by broth microdilution method relative to control; format: functional; settings: ATCC 32264, 48 h, read-out: GI; method in brief: as §3
Cryptococcus neoformans [16] = experiment: Growth inhibition of Cryptococcus neoformans ATCC 32264 at 15.62 ug/ml incubated for 48 hrs under dark condition by broth microdilution method relative to control; format: functional; settings: ATCC 32264, 48 h, read-out: GI; method in brief: as §3
Cryptococcus neoformans [17] = experiment: Growth inhibition of Cryptococcus neoformans ATCC 32264 at 7.8 ug/ml incubated for 48 hrs under dark condition by broth microdilution method relative to control; format: functional; settings: ATCC 32264, 48 h, read-out: GI; method in brief: as §3
Cryptococcus neoformans [18] = experiment: Growth inhibition of Cryptococcus neoformans ATCC 32264 at 3.4 ug/ml incubated for 48 hrs under dark condition by broth microdilution method relative to control; format: functional; settings: ATCC 32264, 48 h, read-out: GI
Staphylococcus aureus [19] = experiment: Antibacterial activity against methicillin-sensitive Staphylococcus aureus ATCC 25923 after 24 hrs by resazurin dye based microdilution assay; format: functional; settings: ATCC 25923, 24 h; method in brief: as §1
Staphylococcus aureus [20] = experiment: Antibacterial activity against methicillin-resistant Staphylococcus aureus ATCC 43300 after 24 hrs by resazurin dye based microdilution assay; format: functional; settings: ATCC 43300, 24 h
Method in brief: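 Broth microdilution in Mueller Hinton broth, inoculum 5 × 10^5 – 8 × 10^5. Compound stocks diluted in MHB with 5% DMSO and 0.1% Tween 80. Incubation 24 h at 35-37 °C. MIC is the lowest concentration with visible growth inhibition and/or by resazurin (1 mg/mL) read-out. Gentamicin as control. Run in duplicate, replicated at least three times.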

Staphylococcus aureus [21] = experiment: Antibacterial activity against vancomycin-intermediate Staphylococcus aureus after 24 hrs by resazurin dye based microdilution assay; format: functional; method in brief: as §1
Escherichia coli = experiment: Antibacterial activity against Escherichia coli ATCC 25922 after 24 hrs by resazurin dye based microdilution assay; format: functional; settings: ATCC 25922, 24 h; method in brief: as §1
Pseudomonas aeruginosa = experiment: Antibacterial activity against Pseudomonas aeruginosa ATCC 27853 after 24 hrs by resazurin dye based microdilution assay; format: functional; settings: ATCC 27853, 24 h; method in brief: as §1
Neisseria gonorrhoeae = experiment: Antibacterial activity against beta lactamase positive Neisseria gonorrhoeae ATCC 31426 by oxidase test; format: functional
Method in brief: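 Agar dilution MIC on GC agar with 1% isovitalex containing increasing compound concentrations. Plates inoculated with about 1×10^4 CFU (5 µL). MIC is the lowest concentration that inhibited growth, with growth confirmed by oxidase test. Run in duplicate, repeated at least three times.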

Plasmodium falciparum = experiment: Antiplasmodial activity against chloroquine-sensitive Plasmodium falciparum 3D7 assessed as reduction in parasitic LDH activity after 48 hrs by Malstat reagent based […] method; format: functional; settings: 3D7, 48 h
Method in brief: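 Unsynchronized P. falciparum 3D7 at 0.5% parasitemia and 1% hematocrit in RPMI with 3% Albumax II. Exposed to 100, 25, 6.25 and 1.56 µg/mL for 48 h at 37 °C under 90% N2/5% CO2/5% O2. After three freeze-thaw cycles, LDH measured with Malstat and NBT/PES, 1 h in the dark, read at 650 nm. IC50 by Probit; triplicate, ≥2 experiments.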

U-937 = experiment: Cytotoxicity against human U937 cells after 72 hrs by MTT assay; format: cell-based; settings: u-937, 72 h
Method in brief: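 Exponentially growing U-937 at 1 × 10^5 cells/mL in RPMI-1640 with 10% FBS were exposed to 200, 50, 12.5 and 3.125 µg/mL for 72 h at 37 °C, 5% CO2. MTT for 3 h, stopped with isopropanol/SDS, formazan read at 570 nm, blank-corrected. LC50 by Probit from % viability against untreated cells. Triplicate, at least two independent experiments.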

Trypanosoma cruzi = experiment: Antitrypanosomal activity against Trypanosoma cruzi Tulahuen intracellular amastigote harboring LacZ infected in human U937 cells after 72 hrs by CPRG/Nonidet reagent based spectrophotometric method; format: functional, cell-based; settings: U-937, 72 h
Method in brief: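 U-937 cells at 2.5 × 10^5 cells/mL in RPMI-1640 with 10% serum and 0.1 µg/mL PMA were infected with β-galactosidase-transfected Tulahuen epimastigotes at 5 parasites per cell. Infected cells were exposed to 50, 12.5, 3.125 and 0.78 µg/mL for 72 h. CPRG (100 uM) and 0.1% Nonidet P-40 were added for 3 h, read at 570 nm. EC50 by Probit. Triplicate, at least two experiments; benznidazole as reference.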

`Cc1ccc(C(=O)/C=C/c2cccc(Nc3ccnc4cc(Cl)ccc34)c2)cc1` was tested, and the MIC (Klebsiella pneumoniae [1]) was > 1000 µg/mL, the MIC (Klebsiella pneumoniae [2]) was > 1000 µg/mL and the EC50 (Leishmania panamensis) was 1.2 µg/mL (≈ 3.01 µM). The MIC50 (Candida albicans [3]) was 125 µg/mL (≈ 313 µM), the MIC80 (Candida albicans [3]) was ≥ 250 µg/mL and the MIC50 (Cryptococcus neoformans [4]) was 7.8 µg/mL (≈ 19.6 µM). For the same compound, the MIC80 (Cryptococcus neoformans [4]) was 15.6 µg/mL (≈ 39.2 µM), the inhibition of growth at 250 µg/mL (Candida albicans [5]) was 63.6% and the inhibition of growth at 125 µg/mL (Candida albicans [6]) was 53.1%. It also gave an inhibition of growth at 62.5 µg/mL (Candida albicans [7]) of 45.4%, an inhibition of growth at 31.25 µg/mL (Candida albicans [8]) of 39.6% and an inhibition of growth at 15.62 µg/mL (Candida albicans [9]) of 36.6%. The inhibition of growth at 7.8 µg/mL (Candida albicans [10]) was 30.6%, the inhibition of growth at 3.4 µg/mL (Candida albicans [11]) was 27.2% and the inhibition of growth at 250 µg/mL (Cryptococcus neoformans [12]) was 100%. It also gave an inhibition of growth at 125 µg/mL (Cryptococcus neoformans [13]) of 100%, an inhibition of growth at 62.5 µg/mL (Cryptococcus neoformans [14]) of 100% and an inhibition of growth at 31.25 µg/mL (Cryptococcus neoformans [15]) of 100%. The inhibition of growth at 15.62 µg/mL (Cryptococcus neoformans [16]) was 93.7%, the inhibition of growth at 7.8 µg/mL (Cryptococcus neoformans [17]) was 71.8% and the inhibition of growth at 3.4 µg/mL (Cryptococcus neoformans [18]) was 41.4%. For the same compound, the MIC (Staphylococcus aureus [19]) was > 1000 µg/mL, the MIC (Staphylococcus aureus [20]) was > 1000 µg/mL and the MIC (Staphylococcus aureus [21]) was > 1000 µg/mL. For the same compound, the MIC (Escherichia coli) was > 1000 µg/mL, the MIC (Pseudomonas aeruginosa) was > 1000 µg/mL and the MIC (Neisseria gonorrhoeae) was > 1000 µg/mL. The EC50 (Plasmodium falciparum) was 10.3 µg/mL (≈ 25.7 µM), the LC50 (U-937) was 2 µg/mL (≈ 5.01 µM) and the EC50 (Trypanosoma cruzi) was > 1 µg/mL.
